Test results from ChEMBL document CHEMBL3784986, “Discovery and Characterization of Biased Allosteric Agonists of the Chemokine Receptor CXCR3” (J Med Chem, 2016).
The source made the active and inactive calls. The rule behind the calls is not given here.

What was measured:
[1] = molecular target: T1, C-X-C chemokine receptor type 3 (Homo sapiens) (UniProt P49682); assay: Positive allosteric modulation of human CXCR3 expressed in HEK293T cell membranes after 30 mins by [35S]GTPgammaS incorporation assay relative to CXCL11; assay type: functional; conditions: HEK-293T
T1 sequence (whole entry): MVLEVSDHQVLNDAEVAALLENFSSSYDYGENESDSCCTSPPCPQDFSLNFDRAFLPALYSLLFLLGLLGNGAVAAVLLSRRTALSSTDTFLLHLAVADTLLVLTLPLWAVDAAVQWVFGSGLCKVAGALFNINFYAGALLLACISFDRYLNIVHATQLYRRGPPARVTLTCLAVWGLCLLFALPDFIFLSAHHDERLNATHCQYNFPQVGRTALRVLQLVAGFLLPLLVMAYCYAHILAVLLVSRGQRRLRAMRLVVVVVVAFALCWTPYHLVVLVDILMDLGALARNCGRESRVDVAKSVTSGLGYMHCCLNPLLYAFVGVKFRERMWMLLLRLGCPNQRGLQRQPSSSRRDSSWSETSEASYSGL
In short: (§1)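 Membranes from HEK293 cells stably expressing CXCR3 (30 µg/mL protein) in 20 mM HEPES, 10 mM MgCl2, 100 mM NaCl, 100 mg/L saponin, pH 7.4. Compound plus 1 µM GDP preincubated 30 min at 37 °C, then 0.10 nM [35S]GTPγS added for 30 min at 37 °C. Filtered on GF/B and counted. Efficacy expressed as % of CXCL11. Three experiments in triplicate, pEC50 by nonlinear regression.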

[2] = Cytotoxicity against HEK293T cells expressing CXCR3 at 10 uM incubated overnight by ApoTox-Glo Triplex assay; assay type: cell-based; conditions: human, hek-293t
In short: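 10,000 HEK293T cells stably expressing CXCR3 incubated overnight with compound at 10 µM. ApoTox-Glo triplex. Viability read by fluorescence at 400Ex/505Em (GF-AFC) and cytotoxicity at 485Ex/520Em (bis-AAF-R110), each after a 30 min reagent step. Caspase-3/7 luminescence then read after a further 30 min.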

[3] = molecular target: T1, C-X-C chemokine receptor type 3 (Homo sapiens); assay: Positive allosteric modulation of ProLink1-tagged wild type CXCR3 (unknown origin) expressed in HEK293T cells assessed as beta-arrestin-2 recruitment incubated for 4 hrs by chemiluminescence-based microplate reader method relative to CXCL11; assay type: cell-based; conditions: HEK-293T
In short: (§2)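 HEK293 cells stably expressing β-gal enzyme acceptor, transiently transfected with PK1- or PK2-tagged wild-type CXCR3, 2000 cells/well, grown overnight at 37 °C. Compounds or CXCL11 in PBS pH 7.4 with 0.20% BSA added for 4 h. Detection mix 60 min at room temperature, then chemiluminescence read. Efficacy expressed as % of CXCL11 effect. Two to three experiments in triplicate.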

[4] = molecular target: T1, C-X-C chemokine receptor type 3 (Homo sapiens); assay: Positive allosteric modulation of ProLink1-tagged wild type CXCR3 (unknown origin) expressed in HEK293T cells assessed as beta-arrestin-2 recruitment incubated for 4 hrs by chemiluminescence-based microplate reader method; assay type: cell-based; conditions: HEK-293T; in short: as §2
[5] = molecular target: T1, C-X-C chemokine receptor type 3 (Homo sapiens); assay: Inhibition of CXCL10-mediated activation of human CXCR3 expressed in HEK cells; assay type: cell-based; conditions: HEK293
[6] = molecular target: T1, C-X-C chemokine receptor type 3 (Homo sapiens); assay: Inhibition of CXCL11-mediated activation of human CXCR3 expressed in HEK cells; assay type: cell-based; conditions: HEK293
[7] = molecular target: T1, C-X-C chemokine receptor type 3 (Homo sapiens); assay: Positive allosteric modulation of ProLink2-tagged wild type CXCR3 (unknown origin) expressed in HEK293T cells assessed as beta-arrestin-2 recruitment incubated for 4 hrs by chemiluminescence-based microplate reader method relative to CXCL11; assay type: cell-based; conditions: HEK-293T; in short: as §2
[8] = molecular target: T1, C-X-C chemokine receptor type 3 (Homo sapiens); assay: Positive allosteric modulation of human CXCR3 expressed in HEK293T cell membranes after 30 mins by [35S]GTPgammaS incorporation assay; assay type: functional; conditions: HEK-293T; in short: as §1

Row | Compound | Efficacy [1] | Activity [2] | Efficacy [3] | pEC50 [4] | inhibition [5] | inhibition [6] | Efficacy [7] [%] | pEC50 [8] | Activity [8]
1 | COc1ccc(C(=O)CCC(=O)N2Cc3ccccc3C[C@H]2C(=O)NCCCC[C@H](NC(=O)OC(C)(C)C)C(=O)NCC(c2ccccc2)c2ccccc2)cc1OC | 18% | Non-toxic | inactive | inactive | inactive | inactive | – | – | –
2 | N[C@@H](CCCCNC(=O)[C@@H]1Cc2ccccc2CN1)C(=O)NCC(c1ccccc1)c1ccccc1 | 40% | – | 14% | – | inactive | inactive | 85 | – | –
3 | CC(C)(C)OC(=O)NCCCC[C@@H](NC(=O)[C@@H]1Cc2ccccc2CN1C(=O)CCC(=O)c1ccccc1)C(=O)NCC(c1ccccc1)c1ccccc1 | 33% | – | 36% | – | – | – | 30 | – | –
4 | CC(C)(C)OC(=O)N[C@@H](CCCCNC(=O)[C@@H]1Cc2ccccc2CN1C(=O)CCC(=O)c1ccc(S(C)(=O)=O)cc1)C(=O)NCC(c1ccccc1)c1ccccc1 | 25% | Non-toxic | inactive | inactive | inactive | inactive | – | – | –
5 | CC(C)(C)OC(=O)N[C@@H](CCCCNC(=O)[C@@H]1Cc2ccccc2CN1C(=O)CCC(=O)c1cccs1)C(=O)NCC(c1ccccc1)c1ccccc1 | inactive | – | inactive | inactive | inactive | inactive | – | inactive | –
6 | CC(C)(C)OC(=O)N[C@@H](CCCCNC(=O)[C@@H]1Cc2ccccc2CN1C(=O)CCC(=O)N1CCOCC1)C(=O)NCC(c1ccccc1)c1ccccc1 | inactive | – | inactive | inactive | inactive | inactive | – | inactive | –
7 | NCCCC[C@@H](NC(=O)[C@@H]1Cc2ccccc2CN1C(=O)CCC(=O)c1ccccc1)C(=O)NCC(c1ccccc1)c1ccccc1 | 85% | – | 108% | – | – | – | 198 | – | –
8 | CC(=O)CCC(=O)N1Cc2ccccc2C[C@H]1C(=O)NCCCC[C@H](NC(=O)OC(C)(C)C)C(=O)NCC(c1ccccc1)c1ccccc1 | inactive | Non-toxic | 34% | – | inactive | inactive | 63 | inactive | –
9 | CC(C)(C)OC(=O)N[C@@H](CCCCNC(=O)[C@@H]1Cc2ccccc2CN1C(=O)CCC(=O)c1ccc(F)cc1)C(=O)NCC(c1ccccc1)c1ccccc1 | 20% | Non-toxic | inactive | inactive | inactive | inactive | – | – | –
10 | CC(C)(C)OC(=O)N[C@H](CCCCNC(=O)[C@@H]1Cc2ccccc2CN1C(=O)CCC(=O)c1ccccc1)C(=O)NCC(c1ccccc1)c1ccccc1 | inactive | Non-toxic | 16% | – | inactive | inactive | 88 | inactive | –
11 | CC(C)(C)OC(=O)N[C@@H](CCCCNC(=O)[C@@H]1Cc2ccccc2CN1C(=O)CCCC(=O)c1ccccc1)C(=O)NCC(c1ccccc1)c1ccccc1 | inactive | Non-toxic | 20% | – | inactive | inactive | 56 | inactive | –
12 | CC(C)(C)OC(=O)N[C@@H](CCCCNC(=O)[C@@H]1Cc2ccccc2CN1)C(=O)NCC(c1ccccc1)c1ccccc1 | 34% | Non-toxic | 31% | – | inactive | inactive | 79 | – | –
13 | CN1CCN(C(=O)CCC(=O)N2Cc3ccccc3C[C@H]2C(=O)NCCCC[C@H](NC(=O)OC(C)(C)C)C(=O)NCC(c2ccccc2)c2ccccc2)CC1 | inactive | – | inactive | inactive | inactive | inactive | – | inactive | –
14 | CC(C)(C)OC(=O)N[C@H](CCCCNC(=O)[C@@H]1Cc2ccccc2CN1)C(=O)NCC(c1ccccc1)c1ccccc1 | – | Non-toxic | – | – | inactive | inactive | – | – | –
15 | CC(C)(C)OC(=O)N[C@@H](CCCCNC(=O)[C@@H]1Cc2ccccc2CN1C(=O)CCCc1ccccc1)C(=O)NCC(c1ccccc1)c1ccccc1 | 29% | Non-toxic | inactive | inactive | inactive | inactive | – | – | –
16 | CC(C)(C)OC(=O)N[C@@H](CCCCNC(=O)[C@@H]1Cc2ccccc2CN1C(=O)CCC(=O)N1CCCCC1)C(=O)NCC(c1ccccc1)c1ccccc1 | inactive | – | inactive | inactive | inactive | inactive | – | inactive | –
17 | N[C@@H](CCCCNC(=O)[C@@H]1Cc2ccccc2CN1C(=O)CCCC(=O)c1ccccc1)C(=O)NCC(c1ccccc1)c1ccccc1 | inactive | – | 20% | – | inactive | inactive | 91 | inactive | –
18 | N[C@@H](CCCCNC(=O)[C@@H]1Cc2ccccc2CN1C(=O)CCC(=O)c1ccccc1)C(=O)NCC(c1ccccc1)c1ccccc1 | inactive | – | 17% | – | inactive | inactive | 27 | inactive | –
19 | NCCCC[C@H](NC(=O)[C@@H]1Cc2ccccc2CN1C(=O)CCC(=O)c1ccccc1)C(=O)NCC(c1ccccc1)c1ccccc1.O=C(O)C(F)(F)F | 109% | Non-toxic | 139% | – | – | – | – | – | Dose-dependent effect
20 | CC(C)(C)OC(=O)NCCCC[C@H](NC(=O)OCc1ccccc1)C(=O)NCC(c1ccccc1)c1ccccc1 | – | Non-toxic | – | – | – | – | – | – | –
21 | CC(C)(C)OC(=O)N[C@@H](CCCCNC(=O)[C@@H]1Cc2ccccc2CN1C(=O)CCC(=O)c1ccco1)C(=O)NCC(c1ccccc1)c1ccccc1 | inactive | – | inactive | inactive | inactive | inactive | – | inactive | –
22 | CC(C)(C)OC(=O)N[C@@H](CCCCNC(=O)[C@@H]1Cc2ccccc2CN1C(=O)CCc1ccccc1)C(=O)NCC(c1ccccc1)c1ccccc1 | 30% | Non-toxic | 19% | – | inactive | inactive | 29 | – | –
23 | N[C@H](CCCCNC(=O)[C@@H]1Cc2ccccc2CN1C(=O)CCC(=O)c1ccccc1)C(=O)NCC(c1ccccc1)c1ccccc1 | 25% | – | 28% | – | inactive | inactive | 79 | – | –
